GPR7 antag – blocks human GPR7 receptor signaling; GPR7-expressing cells, fluorescence antagonist assay; AID 1861; 1.1% of 290,000 active; inhibition, % at 4.4 µM; P48145; in the data active means inhibition above about 16%, passing the limit was not always enough;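 further: cells stimulated with the agonist NPW; 0% = agonist with vehicle and 100% = vehicle without agonist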
Target sequence (P48145 whole entry, looked up): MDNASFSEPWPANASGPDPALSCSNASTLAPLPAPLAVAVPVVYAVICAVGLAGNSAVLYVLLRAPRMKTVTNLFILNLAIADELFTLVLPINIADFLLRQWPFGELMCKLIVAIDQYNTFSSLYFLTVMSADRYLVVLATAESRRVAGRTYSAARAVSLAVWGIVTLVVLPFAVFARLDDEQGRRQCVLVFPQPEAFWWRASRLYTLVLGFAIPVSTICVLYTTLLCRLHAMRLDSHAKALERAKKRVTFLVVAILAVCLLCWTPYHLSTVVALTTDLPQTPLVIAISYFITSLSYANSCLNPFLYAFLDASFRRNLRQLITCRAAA
OX1R antag-1 – blocks the human orexin 1 receptor | inhibition, % at 5 µM | CHO/OX1R cells, Fluo-8 calcium fluorescence, orexin A | O43613 | AID 434989 | 0.43% of 330,000 active;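 active means inhibition above its plate's threshold, mean inhibition of all tested compounds on the plate plus 3 SD, cut at about 37% in these data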;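 further: 0% = orexin A challenge wells and 100% = SB-334867-A antagonist wells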
OX1R antag-2 – antagonists of human orexin 1 receptor (OX1R) | O43613 | AID 485270 | inhibition, % at 6.6 µM | OX1R-expressing cells, FRET antagonist read-out | 1.8% of 330,000 active; in the data active means inhibition mostly above about 38%, no sharp cut-off; inactive means mostly below about 40%;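 further: 0% = agonist challenge alone and 100% = reference antagonist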
CHO parental Ca – counter-screen: ATP calcium response change in parental CHO cells; parental CHO-K1, ATP-induced calcium, Fluo-8 fluorescence; inhibition, % at 5.6 µM; 0.63% of 330,000 active;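 active means inhibition above that plate's mean sample inhibition plus 3 SD, cut at about 26% in these data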;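 further: 0% = ATP-challenged DMSO wells and 100% = DMSO wells without ATP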
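Assay system: parental CHO cells; Read-out basis: percent inhibition of ATP-evoked calcium rise, normalized to controls; Benchmarks: ATP and no-ATP DMSO wells; Compound dosing: single nominal dose of 5.6 µM per compound; Signal: Fluo-8 calcium dye fluorescence; Also added: ATP as calcium-mobilizing challenge; Repeats: singlicate.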
GalR3 antagonist – antagonists of human GalR3; 0.44% of 360,000 active; O60755; HEK293 GalR3-CNG cAMP membrane potential fluorescence; galR3 body fused to GalR1 C-terminus; inhibition, % at 3 µM;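 active means inhibition above the screen-wide average plus 3 SD, cut at about 13% in these data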;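 further: forskolin and galanin both at EC90 stimulate the cells; cAMP rise reported by CNG channel membrane potential dye signal; 0% = forskolin plus galanin with DMSO and 100% = forskolin alone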
GPR7 antag conf – human GPR7 antagonism, confirmation assay; shares compounds with GPR7 antag; GPR7-expressing cells, calcium fluorescence antagonist mode; inhibition, % at 4.4 µM; 52% of 2,400 active; AID 1952; in the data active means inhibition above about 24%;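 further: stimulated with the GPR7 agonist NPW; 0% = agonist plus vehicle and 100% = vehicle alone without agonist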
MCHR1 antagonist – MCHR1 (human) antagonism in GPR7 counter-screen; 62% of 2,400 active; AID 2148; inhibition, % at 4.4 µM; MCHR1-expressing cells, fluorescence antagonist assay; shares compounds with GPR7 antag; in the data active means inhibition above about 22%;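 further: 0% = vehicle with agonist and 100% = vehicle without agonist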
Active calls of the source: *; . = no result shown. An excerpt weighted towards active compounds, which were near 3.1% of everything screened.

SMILES	GPR7 antag	OX1R antag-1	OX1R antag-2	CHO parental Ca	GalR3 antagonist	GPR7 antag conf	MCHR1 antagonist
O=C(Nc1ccc(-n2nncc2-c2ccco2)cc1)c1ccc(F)cc1	22*	5	18	-14	-3	40*	73*
CC(C)(C)c1ccc(OCCOc2ccc(C(C)(C)C)cc2NC=O)c(NC=O)c1	19*	41*	29	69*	-12	29*	72*
O=C(c1cc[n+]([O-])cc1)N1CCc2c([nH]c3ccccc23)C1c1ccccc1Cl (configuration not stated)	31*	-7	13	-17	-4	12	7
CCCc1cc(=O)[nH]c(SCC(=O)c2c[nH]c3ccccc23)n1	-5	22	18	-7	-2	.	.
COc1ccc(NC(=O)CN(C)CC(=O)Nc2ccc3c(c2)CCC3)cc1	-9	-22	35	-27	0	.	.
O=C1CCCCC(=O)[C@H](O)C[C@H](c2ccccc2)O1	.	.	.	.	-3	.	.
COc1ccc(S(=O)(=O)N(CC(=O)Nc2ccc(S(=O)(=O)N3CCOCC3)cc2)Cc2ccc(F)cc2)cc1	24*	11	-3	4	-12	28*	21
CN(C)c1cccc(C(=O)NNC(=O)CSc2ccccc2)c1	-4	1	13	3	-10	.	.
CCc1ccc(NC(=O)c2nc(S(=O)(=O)Cc3ccccc3)ncc2Cl)cc1	56*	63*	24	57*	-7	88*	103*
CN(C(=O)c1ccc2c(c1)OCO2)C1(C(=O)NC2CCCC2)CCCCC1	6	-8	14	-14	-4	.	.
O=C(c1ccc2c(c1)OCO2)N(CC1CCCO1)C1(C(=O)NC2CCCCC2)CCCCC1 (configuration not stated)	34*	-25	17	-21	-7	29*	30*
CCC(C)NCCCOc1ccc(Cl)cc1C(C)(C)C (configuration not stated)	-2	-8	4	-5	3	.	.
CN(Cc1cccs1)C(=O)CCCc1c[nH]c2ccccc12	33*	-23	20	-10	-5	33*	45*
COc1cccc(CN(CCC(=O)O)Cc2cccc(OC)c2)c1	.	.	.	.	1	.	.
COc1ccccc1C(=O)NCC(=O)NCCc1ccc(Cl)cc1	-13	-35	8	-22	-7	.	.
Cc1cccc(Cn2c(C)nc3ccc([N+](=O)[O-])cc3c2=O)c1	45*	-22	36	1	-10	36*	43*
CCS(=O)(=O)c1nc(S(=O)(=O)c2ccc(C)cc2)c(N2CCC(C)CC2)s1	22*	4	23	-10	3	15	49*
NS(=O)(=O)c1ccc(CCNC(=O)COC(=O)C2CCC2)cc1	38*	-13	19	-18	-7	-3	-5
COc1ccc(-c2cc(C(=O)N(C)Cc3ccccc3)no2)cc1OC	31*	-26	23	-1	.	-5	-24
CCCCn1c(=N)n(CC(O)c2ccccc2)c2ccccc21 (configuration not stated)	31*	-27	16	-20	-8	4	9
NC(=O)c1ccsc1NC(=O)COC(=O)Cc1cccc2ccccc12	28*	75*	39	59*	104*	54*	78*
CC1/C(=N/O)CC(c2ccccc2)NC1c1ccccc1 (configuration not stated)	4	-4	23	-11	-7	.	.
O=C(Cc1ccc([N+](=O)[O-])cc1)OCc1ccc([N+](=O)[O-])cc1	44*	8	18	10	-7	29*	64*
COc1ccc2[nH]c(=O)c(CN(C(=O)c3ccccn3)C3CCCCC3)cc2c1	23*	-12	15	-22	0	9	-11
Cc1ccc(NC(=O)C(C)OC(=O)c2n[nH]c3ccccc23)cc1 (configuration not stated)	.	-30	29	-7	-5	.	.
COc1cc(C)ccc1OCCOCCOc1ccc(C)cc1[N+](=O)[O-]	1	-25	15	-16	2	.	.

High-throughput results from PubChem BioAssay.
